Compound activity: PubChem, several laboratories
Exocytosis inh – blocks lytic granule exocytosis | TALL-104 LAMP-1 surface exposure, flow cytometry; cells stimulated with thapsigargin and PMA | inhibition, % at 10 µM | 360,000 compounds, 0.66% hits | AID 651702;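 active = inhibition above about 55%, limit read from the data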
MC4R antag cAMP – blocks human MC4R cAMP signaling | P32245 | MC4R-expressing cells, MTII-stimulated cAMP, LANCE TR-FRET | inhibition, % at 6.5 µM | 360,000 compounds, 0.48% hits | AID 540295;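 active = inhibition above its plate's cutoff, the mean of tested wells on that plate plus 3 SD, cut at about 29% in these data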;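 note: 0% = Melanotan II alone and 100% = Melanotan II plus saturating MCL0020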
Target sequence (P32245 whole entry, looked up): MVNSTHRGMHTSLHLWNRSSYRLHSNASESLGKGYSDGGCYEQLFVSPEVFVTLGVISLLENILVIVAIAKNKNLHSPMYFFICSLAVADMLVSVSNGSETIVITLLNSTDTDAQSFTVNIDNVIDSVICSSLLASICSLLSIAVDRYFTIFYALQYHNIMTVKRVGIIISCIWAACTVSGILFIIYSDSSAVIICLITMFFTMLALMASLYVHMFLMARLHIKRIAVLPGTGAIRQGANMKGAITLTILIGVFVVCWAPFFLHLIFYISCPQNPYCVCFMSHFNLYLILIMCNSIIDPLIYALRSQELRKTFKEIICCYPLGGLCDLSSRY
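System: U2OS cells stably expressing human melanocortin 4 receptor (MC4R). Reagent: Melanotan II challenge after compound preincubation. Doses: 6.5 µM. Times: 30-min compound, 1-h challenge, 1-h detection, room temperature. Measured by: TR-FRET with Eu-cAMP and labeled anti-cAMP, 671 nm. Replicates: singlicate.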
EP2 mod – modulators of human EP2 prostaglandin E2 receptor; EP2-expressing cells, cAMP HTRF FRET, PGE2 co-stimulation; P43116; induction, % at 25 µM; 260,000 compounds, 0.83% hits;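 active = compounds whose cAMP rise, as percent of the full-agonist control response, exceeds 60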;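 note: rat C6 glioma line stably carrying human EP2 under a CMV promoter; the protocol text gives 20 µM as final concentration; 100% = response of wells given 1 µM PGE2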
Target sequence (P43116 whole entry, looked up): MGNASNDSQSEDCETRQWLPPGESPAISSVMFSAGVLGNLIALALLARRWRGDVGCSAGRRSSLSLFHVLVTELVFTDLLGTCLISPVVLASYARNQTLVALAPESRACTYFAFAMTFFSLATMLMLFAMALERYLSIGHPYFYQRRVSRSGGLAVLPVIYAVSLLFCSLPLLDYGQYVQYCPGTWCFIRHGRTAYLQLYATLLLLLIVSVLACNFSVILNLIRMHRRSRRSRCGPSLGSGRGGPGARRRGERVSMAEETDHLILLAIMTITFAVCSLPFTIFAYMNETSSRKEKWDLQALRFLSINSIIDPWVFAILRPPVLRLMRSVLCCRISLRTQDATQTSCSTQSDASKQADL
T cell modulator – T cell immune modulation candidate | response (vesicle binding), % at 7 µM | AID 2052 | 330,000 compounds, 0.068% hits | 2C CD8+ T cell-vesicle binding, flow cytometry; hits give low values;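 active = response, share of CD8 T cells binding vesicles, and their 90th percentile fluorescence all below set limits, cut at about 80% in these data, passing the limit was not always enough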;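 note: values below 100% mean blocked vesicle binding to the CD8+ T cells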
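Assay system – 2C mouse CD8+ T cells · Also added – QL9-loaded Drosophila micro-vesicles · Timing – Cell–vesicle co-incubation 1.5 h at 37 °C, staining 20 min on ice · Signal – flow cytometry of vesicle-bound cells · Measure – percent CD8+ FL2 mean versus row control · Controls – Peptide-free naked vesicles (low) and QL9 vesicles with 0.7% DMSO vehicle (high)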
MC4R ag barr – agonists of human melanocortin 4 receptor (MC4R) beta-arrestin; U2OS MC4R beta-arrestin complementation, luminescence; percent of melanotan II response, DMSO zero; activation, % at 8.9 µM; AID 540308; 360,000 compounds, 0.98% hits;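 active = activation above a per-plate cutoff, the mean activation of sample wells on that plate plus 3 SD, cut at about 8% in these data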
EP2 antag – inhibitors of human EP2 prostaglandin E2 receptor; P43116; AID 1422; C6 glioma cells expressing human EP2, cAMP TR-FRET; cells stimulated with saturating PGE2; inhibition, % at 25 µM; 260,000 compounds, 0.52% hits;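 active = percent inhibition above 40 after rounding to a whole number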;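 note: rat C6 glioma host cells with rolipram phosphodiesterase inhibitor present; the protocol text gives 20 µM as final concentration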
* hit, by the source's call; i = inactive; nt = not tested or not shown; ! = a repeat was not active. In the library only some 2.6% were active in any assay of this set; here they are far more common.

SMILES	Exocytosis inh	MC4R antag cAMP	EP2 mod	T cell modulator	MC4R ag barr	EP2 antag
Cc1ccccc1Cn1cc(/C=N/n2cnnc2)c2ccccc21	-2	9	64*	107	-2	7
Cc1ccc(NC(=O)c2cccc(C(=O)OC(C)C)n2)c(Br)c1	-1	7	62*	270	-1	7
COC(=O)CC[C@@H](C)[C@@H]1CC[C@@H]2[C@H]3CC[C@H]4C[C@@H](O)CC[C@]4(C)[C@@H]3CC[C@]21C	nt	nt	30	nt	nt	42*
O=c1ccsn1Cc1ccccc1	95*	-19	-43	196	3	65*
CCN(CC)S(=O)(=O)c1cc(C)c(C)cc1Br	0	-3	18	215	0	20
CC1=NOC(=O)/C1=C\c1ccc(-c2ccc(Br)cc2)o1	33	18	-69	nt	-5	76*
CCC(c1nnnn1C(C)(C)CC)N(Cc1ccco1)Cc1cc2cc(C)ccc2[nH]c1=O (configuration not stated)	nt	nt	90*	nt	nt	7
CCOc1ccc(CCNC(=O)COC(=O)COc2ccc(Cl)cc2)cc1OCC	-2	1	nt	376	1	nt
Cc1cccc(NC(=O)CCSc2ccccc2)c1C	10	8	-30	375	8.7*	11
COC(=O)c1ccc(NS(=O)(=O)c2ccc3[nH]c(=O)oc3c2)cc1	5	-6	nt	158	-1	nt
Cc1cccc(-c2nnc(-c3cccc4ccccc34)o2)c1	38	2	nt	nt	0	nt
CCNC(=S)Nc1ccc2c(c1)oc1ccccc12	59*	-7	nt	715	0	nt
COc1cc(/C=N\NC(=O)c2ccc(C)nc2)ccc1OC(=O)c1cccc(F)c1	10	6	nt	382	9.1*	nt
Cc1ccc(NC(=O)COC(=O)c2cccnc2)cc1C	nt	nt	-55	nt	nt	7
O=C(CCC(=O)OCc1ccc(C(=O)Oc2ccc(Cl)cc2)cc1)Nc1ccccc1	1	1	8	159	9.6*	7
CCn1nc(C(=O)OCC(=O)c2ccc3c(c2)OCCO3)c2ccccc2c1=O	0	-1	-20	131	-1	14
Clc1ccc(-c2nnnn2-c2ccc(Cl)cc2)cc1	4	9	-43	151	3	7
O=C(CN1CCN(c2ccccc2F)CC1)NC(=O)NCc1ccccc1	2	-1	10	448	2	3
Cc1ccc2c(cnn2C(=O)CCCC(=O)NCc2ccc(Cl)cc2)c1	6	-6	nt	565	8.6*	nt
O=C(COC(=O)/C=C/c1ccc(Cl)cc1Cl)NCCC1=CCCCC1	0	4	-1	324	0	9
CCN1/C(=C2/SC(=S)N(NC(C)=O)C2=O)Sc2ccccc21	-13	-7	20	201	0	14
C/C(=N\NC(=O)Cn1cc([N+](=O)[O-])cn1)c1ccco1	-6	12	0	0.0*	3	5
NC[C@H](O)c1ccc(O)c(O)c1	0	-14	72*	875	-1	17
COc1ccc(-c2n[nH]c(C)c2-c2cscn2)c(O)c1	1	0	-13	151	2	13
CN1[C@@H]2CC(OC(=O)[C@@H](CO)c3ccccc3)C[C@H]1[C@H]1O[C@H]12 (some centres not stated)	nt	nt	24	nt	nt	52*
SMILES	Exocytosis inh	MC4R antag cAMP	EP2 mod	T cell modulator	MC4R ag barr	EP2 antag
CSc1cccc(NC(=O)Nc2nc3c(C)cccc3s2)c1	-12	8	-32	270	9.1*	5
CCc1ccc2[nH]c(=O)c(CN(Cc3cccs3)C(CC)c3nnnn3C(C)(C)CC)cc2c1 (configuration not stated)	nt	nt	61*	nt	nt	11
Cc1nnc(NC(=O)c2ccc(Cl)cc2)s1	nt	nt	-24	nt	nt	15
COc1ccc(/C=C/C(=O)Nc2cc(C)nn2-c2nc3ccccc3n2Cc2cccc([N+](=O)[O-])c2)cc1	2	-2	4	104	8.6*	6
COc1cc2cc(CCOC(=O)c3ccco3)oc(=O)c2cc1OC	-3	6	nt	198	3	nt
N#Cc1c(Cl)c(Cl)c2nnc(-c3ccc(Br)cc3)n2c1Cl	nt	nt	-50	156	nt	118*
O=[N+]([O-])c1ccc(S(=O)(=O)N/N=C/c2ccc3c(c2)OCO3)cc1	-2	1	nt	382	-1	nt
CCCCCCn1c(CN2CCC(C)CC2)nc2c1c(=O)n(C)c(=O)n2C	0	6	63*	321	0	6
CC(=O)Nc1cc2c(c([N+](=O)[O-])c1C)C(C)(C)CC2(C)C	2	5	nt	nt	-2	nt
Cc1ccc(NC(=O)COC(=O)CCc2ccccc2)c(Cl)c1	-13	12	nt	181	0	nt
CCOc1ccccc1NC(=O)COC(=O)/C=C/c1cccs1	1	7	nt	429	0	nt
CCCCOc1ccc(C(=O)Nn2cnnc2)cc1	4	8	-9	467	0	8
O=C(O)CCn1c(SCc2ccccc2)nc2ccccc21	-3	9	-15	251	-1	9
Cc1ccc2oc(-c3ccc(NC(=O)c4ccco4)cc3)nc2c1	nt	nt	-58	nt	nt	8
CC(=O)NCC1COc2ccccc2O1 (configuration not stated)	-3	0	-5	545	-2	54*!
COc1ccc(N2CC(O)=C(c3nc(-c4ccc(F)cc4)cs3)C2=N)cc1	-1	5	-28	194	0	17
CCN(CC(=O)NCc1cccs1)C(=O)c1ccc(C)o1	2	1	nt	855	-3	nt
COc1ccc(C(=O)OCC(=O)NCCc2ccc(F)cc2)cc1S(=O)(=O)N1CCOCC1	-2	1	nt	239	-1	nt
Cc1cc(Cc2cc(Cc3cc(C)cc(C(C)(C)C)c3O)c(C)cc2C)c(O)c(C(C)(C)C)c1	nt	nt	19	nt	nt	52*
Cc1[nH]c2ccccc2c1/C=N/Nc1nc2ccccc2[nH]1	72*	-4	-22	426	-3	16
CN(C)c1ccc(NC(=O)C[n+]2ccccc2)cc1	56*	5	nt	484	-2	nt
